Assay results published in PubChem BioAssay AID2340 (Sanford-Burnham Center for Chemical Genomics, 2010).
The source made the active and inactive calls.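 How the source made its calls: active means potency EC50 below 10 µM in the dose response test; inactive means the rest.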

target: G-protein coupled receptor 35 (Homo sapiens) (UniProt Q9HC97); assay: beta-arrestin-GFP translocation driven by GPR35 – imaging, U2OS, powder samples, selectivity assay, SAR follow-up (AID 2340)
In short: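 Benchmarks – zaprinast 10 µM as positive control · System – human U2OS cells stably co-expressing GPR35 and beta-arrestin-GFP · Signal – imaging of fixed, DAPI-stained arrestin-GFP cells · Incubation – 45 min at 37 °C · Medium – serum-starved cells · Read-out basis – Arrestin-GFP spot versus cytoplasm intensity ratio, non-linear sigmoidal curve fit · Repeats – duplicate wells per dose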

Sequence of G-protein coupled receptor 35 (Homo sapiens) (Q9HC97 whole entry, looked up): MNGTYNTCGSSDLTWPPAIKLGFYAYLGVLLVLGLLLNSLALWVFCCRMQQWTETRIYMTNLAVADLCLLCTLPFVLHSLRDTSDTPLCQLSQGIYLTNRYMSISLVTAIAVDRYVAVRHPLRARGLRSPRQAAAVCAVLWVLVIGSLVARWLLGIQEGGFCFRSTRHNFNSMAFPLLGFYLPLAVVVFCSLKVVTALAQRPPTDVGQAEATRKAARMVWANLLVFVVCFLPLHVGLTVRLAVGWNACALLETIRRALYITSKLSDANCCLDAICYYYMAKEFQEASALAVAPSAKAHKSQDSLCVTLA

Row | EC50 | SMILES
1 | > 32 µM (inactive) | COc1cc2c(cc1NC(=O)C(C)Sc1ccc(NC(C)=O)cc1)oc1ccccc12 (stereo unspecified)
2 | > 32 µM (inactive) | CCCN(CCC)Cc1c(C(=O)NN=Cc2c[nH]c3ccccc23)nnn1-c1nonc1N
3 | > 32 µM (inactive) | COc1ccccc1/C=C/C(=O)NC(=S)Nc1ccc(S(=O)(=O)N(C)c2ccccc2)cc1
4 | > 32 µM (inactive) | COc1ccc(S(=O)(=O)N2CCOCC2)cc1NC(=O)c1cc2c(s1)CCCC2
5 | > 32 µM (inactive) | CCCN(CCC)Cc1c(C(=O)NN=C/C(C)=C\c2ccco2)nnn1-c1nonc1N
6 | > 32 µM (inactive) | CC(Sc1nc2cc(Cl)ccc2s1)C(=O)Nc1cccc(S(=O)(=O)N2CCOCC2)c1 (stereo unspecified)
7 | > 32 µM (inactive) | O=C(CSc1nc2ccccc2s1)N1c2ccccc2Sc2ccc(Cl)cc21
8 | > 32 µM (inactive) | COc1ccc2c(c1)cc(C)c1nnc(SCC(=O)N(C)c3nc(-c4ccccc4)cs3)n12
9 | > 32 µM (inactive) | CN(C)S(=O)(=O)c1ccc(N2CCCC2)c(C(=O)N2CCN(c3ccc([N+](=O)[O-])cc3)CC2)c1
10 | > 32 µM (inactive) | COc1ccc2cc(C)c3nnc(SCC(=O)Nc4nc(-c5ccc(F)cc5)cs4)n3c2c1
11 | > 32 µM (inactive) | Cc1occc1C(=O)Nc1ccc(OCc2ccccc2)cc1
12 | > 32 µM (inactive) | COc1ccc(-c2csc(NC(=O)CSc3nnc4c(C)cc5ccccc5n34)n2)cc1
13 | > 32 µM (inactive) | CC(C)=CC(=O)Nc1ccc(OCc2ccccc2)cc1
14 | > 32 µM (inactive) | CC(C)Oc1ccc(S(=O)(=O)N2CCOCC2)cc1NC(=O)c1ccc(N2CCCC2=O)cc1
15 | > 32 µM (inactive) | COc1cc2c(cc1NC(=O)CSc1ccccc1)oc1ccccc12
16 | > 32 µM (inactive) | C=CCN(CC=C)S(=O)(=O)c1ccc(NC(=S)NC(=O)c2ccc(-c3ccccc3)cc2)cc1
17 | > 32 µM (inactive) | CCCN(CCC)Cc1c(C(=O)NN=C/C(C)=C\c2ccccc2)nnn1-c1nonc1N
18 | > 32 µM (inactive) | Cc1cccc(N2CCN(C(=O)c3cc(S(=O)(=O)N(C)C)ccc3N3CCCC3)CC2)c1C
19 | > 32 µM (inactive) | CC(C)NS(=O)(=O)c1ccc(NC(=S)NC(=O)c2ccc(-c3ccccc3)cc2)cc1
20 | > 32 µM (inactive) | C/C(C=NNC(=O)c1nnn(-c2nonc2N)c1CN1CCC(C)CC1)=C/c1ccccc1
21 | > 32 µM (inactive) | O=C(CSc1nc2ccccc2s1)N1c2ccccc2Sc2ccc(C(F)(F)F)cc21
